For data set [1], the target named is Epidermal growth factor receptor (Homo sapiens, UniProt P00533). The experiment in a line: Inhibition of EGFR phosphorylation in serum starved human A-431 cells incubated for 1 hr by immunoblotting analysis. The class given is cell-based. The procedure, abridged: (§1)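 Cells starved overnight in basic medium with 0.5% FBS, incubated 1 h with compound or 0.1% DMSO, then stimulated 5 min at 37°C with human recombinant cognate ligand. Receptor immunoprecipitated from lysate and immunoblotted for phosphotyrosine; IC50 by nonlinear regression of percent inhibition, n = 4.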
Background: A western blot detects proteins with antibodies after separation by electrophoresis.

Data set [2] has as its system Calu-6. The experiment in a line: Antitumor activity against human Calu-6 cells xenografted in RH-rnu/rnu athymic rat assessed as tumor growth inhibition at 1.0 mg/kg, po administered once daily for 2 to 21 days by DCE-MRI analysis. As to conditions: time 2-21 day. In general terms: Xenograft models place foreign cells or tissue in a host animal.
A further data set has as its system SK-HEP1. The data set is described as follows: Antitumor activity against human SK-HEP1 cells xenografted in gamma-irradiation induced RH-rnu/rnu athymic rat assessed as tumor growth inhibition at 1.0 mg/kg, po administered once daily for 2 weeks and measured on day 14 relative to control. The class given is functional. As to conditions: SK-HEP1, light or radiation study, 336 h, read-out: TGI.

Data set [3] in a line: Inhibition of IGF-1R phosphorylation in serum starved human HT-29 cells incubated for 1 hr by immunoblotting analysis. The class given is cell-based. The procedure, abridged:
as §1

Data set [4] concerns A549. The experiment in a line: Antitumor activity against human A549 cells xenografted in F344/N Jcl-rnu athymic rat assessed as reduction in number of CD31-positive cells in viable regions of tumor at 1.0 mg/kg, po administered once daily for 7 days by immunofluorescence staining analysis relative to control. The following applies: time 7 day.
The nature of data set [5]: Half life in F344/N JcL-rnu athymic rat at 1 mg/kg, po measured upto 72 hrs by HPLC-MS/MS analysis. Type of data set: ADME, organism-based. As to conditions: in vivo. The essentials:
(§2)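 Female F344/N JcL-rnu rats, four per group, single p.o. dose suspended in 0.5% methyl cellulose. Tail-vein blood sampled at set times to 72 h. Serum spiked with internal standard, deproteinated with acetonitrile, analysed by HPLC-MS/MS. Parameters derived by noncompartmental analysis.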

Data set [6] is described as follows: Cmax in F344/N JcL-rnu athymic rat at 0.04 mg/kg, po measured upto 72 hrs by HPLC-MS/MS analysis. Type of data set: ADME, organism-based. As to conditions: in vivo. The essentials: as §2
The test system of data set [7] is Calu-6. The data set is described as follows: Antitumor activity against human Calu-6 cells xenografted in RH-rnu/rnu athymic rat assessed as larger enclosed median lumen area by the halos in tumor by measuring vessel diameter at 1 mg/kg, po administered for 14 days by H33342 dye based fluorescence microscopic analysis. The class given is functional. The following applies: time 14 day. The procedure, abridged: (§3)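 Calu-6 tumor-bearing athymic rats, three per group, received oral drug at 0.2 or 1 mg/kg or vehicle on days 0-13. They were killed 1 min after i.v. H33342 at 20 mg/kg on day 13. 10 µm cryosections were cut from five tumor levels at least 200 µm apart and examined under UV epifluorescence. The major axis of fluorescent halos around vessels was measured by image analysis, with a Mann-Whitney test.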

In another data set the target is Focal adhesion kinase 1 (Homo sapiens, UniProt Q05397). The data set is described as follows: Inhibition of Fak (unknown origin) in presence of ATP. The procedure, abridged:
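Cell-free kinase assay using recombinant tyrosine kinases with 1 μmol/L ATP, run in quadruplicate. IC50 values determined.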

In a further data set the test system is DU-145. The experiment in a line: Antitumor activity against human DU-145 cells xenografted in gamma-irradiation induced RH-rnu/rnu athymic rat assessed as tumor growth inhibition at 0.2 mg/kg, po administered once daily for 2 weeks and measured on day 14 relative to control. As to conditions: DU-145, light or radiation study, 336 h, read-out: TGI. The class given is functional. The essentials: (§4)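 Rats were γ-irradiated with 7 Gy whole body, and 24 h later received s.c. tumor cells. Fragments (20-30 mg) from ~1,500 mm3 tumors were then implanted s.c. into irradiated athymic rats. Oral dosing at 0.2 or 1 mg/kg or vehicle ran once daily for 2 weeks from day 0. Tumors were measured with calipers twice weekly (length×width²×0.5). TGI% was taken versus vehicle on day 14 (BxPC-3: day 13), with an unpaired t test on RTV.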

The nature of data set [8]: Tmax in F344/N JcL-rnu athymic rat at 1 mg/kg, po measured upto 72 hrs by HPLC-MS/MS analysis. The class given is ADME, organism-based. The following applies: in vivo. The procedure, abridged: as §2
Data set [9] concerns A549. The experiment in a line: Antitumor activity against human A549 cells xenografted in F344/N Jcl-rnu athymic rat assessed as tumor regression at 0.2 mg/kg, po relative to control.
A further data set relates to SK-OV-3. The experiment in a line: Antitumor activity against human SK-OV-3 cells xenografted in gamma-irradiation induced RH-rnu/rnu athymic rat assessed as tumor growth inhibition at 1.0 mg/kg, po administered once daily for 2 weeks and measured on day 14 relative to control. The class given is functional. The following applies: SK-OV-3, light or radiation study, 336 h, read-out: TGI.

Data set [10] addresses Mitogen-activated protein kinase 1 (Homo sapiens, UniProt P28482). The experiment in a line: Inhibition of ERK2 phosphorylation in bFGF-stimulated serum-starved human HUVEC cells by immunoblotting analysis. Type of data set: cell-based.
Data set [11] can be described thus: Minimum concentration at steady state in F344/N JcL-rnu athymic rat at 0.2 mg/kg/day, po measured upto 72 hrs by HPLC-MS/MS analysis. The class given is ADME, organism-based. As to conditions: in vivo. The procedure, abridged:
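Steady-state serum levels for repeated oral 0.2 mg/kg daily dosing were simulated from single-dose serum data (female F344/N JcL-rnu rats, four per group, tail-vein sampling to 72 h, HPLC-MS/MS, noncompartmental analysis), not measured directly.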

The test system of data set [12] is A549. The experiment in a line: Antitumor activity against human A549 cells xenografted in F344/N Jcl-rnu athymic rat assessed as reduction in number of CD31-positive cells in viable regions of tumor at 0.04 mg/kg, po administered once daily for 7 days by immunofluorescence staining analysis relative to control. As to conditions: time 7 day.
In data set [13] the test system is Calu-6. The experiment in a line: Antitumor activity against human Calu-6 cells xenografted in RH-rnu/rnu athymic rat assessed as decreased microvessel density at 1 mg/kg, po administered for 14 days by immunofluorescence staining analysis relative to control. Type of data set: functional. Further details: scale not given: the % may be the effect or the level left. The following applies: time 14 day.

Another data set has as its system MDA-MB-231. The experiment in a line: Antitumor activity against human MDA-MB-231 cells xenografted in gamma-irradiation induced RH-rnu/rnu athymic rat assessed as relative tumor volume at 1 mg/kg, po administered once daily for 2 weeks and measured on day 7. Type of data set: functional. The procedure, abridged: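 Tumor fragments were grown in γ-irradiated (7 Gy) athymic rats, followed by once-daily oral dosing at 1 mg/kg for 2 weeks. Tumor volume was measured with calipers as length×width²×0.5. Relative tumor volume was calculated as volume on day x divided by volume on day 0.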

Data set [14] can be described thus: Apparent oral volume of distribution in F344/N JcL-rnu athymic rat at 5 mg/kg, po measured upto 72 hrs by HPLC-MS/MS analysis. The class given is ADME, organism-based. As to conditions: in vivo. The essentials:
as §2

Data set [15] in a line: Antitumor activity against human CGL-9 cells xenografted in gamma-irradiation induced RH-rnu/rnu athymic rat assessed as tumor growth inhibition at 0.2 mg/kg, po administered once daily for 2 weeks and measured on day 14 relative to control. Type of data set: functional. As to conditions: CGL-9, light or radiation study, 336 h, read-out: TGI. The procedure, abridged: as §4

Data set [16] can be described thus: Tmax in F344/N JcL-rnu athymic rat at 5 mg/kg, po measured upto 72 hrs by HPLC-MS/MS analysis. Type of data set: ADME, organism-based. As to conditions: in vivo. The procedure, abridged: as §2
The subject of data set [17] is Calu-6. The experiment in a line: Antitumor activity against human Calu-6 cells xenografted in RH-rnu/rnu athymic rat assessed as increased ratio of enlarged vessels with >100 uM diameter in tumor at 1 mg/kg, po administered for 14 days by H33342 dye based fluorescence microscopic analysis relative to control. The following applies: time 14 day. Type of data set: functional. The essentials:
as §3

Calls of active or inactive are those of the source. No cut-off for these calls is given here.

The results in this text go back to ChEMBL document CHEMBL5661970 (Cancer Res, 2006).

Chain of Epidermal growth factor receptor (P00533 whole entry): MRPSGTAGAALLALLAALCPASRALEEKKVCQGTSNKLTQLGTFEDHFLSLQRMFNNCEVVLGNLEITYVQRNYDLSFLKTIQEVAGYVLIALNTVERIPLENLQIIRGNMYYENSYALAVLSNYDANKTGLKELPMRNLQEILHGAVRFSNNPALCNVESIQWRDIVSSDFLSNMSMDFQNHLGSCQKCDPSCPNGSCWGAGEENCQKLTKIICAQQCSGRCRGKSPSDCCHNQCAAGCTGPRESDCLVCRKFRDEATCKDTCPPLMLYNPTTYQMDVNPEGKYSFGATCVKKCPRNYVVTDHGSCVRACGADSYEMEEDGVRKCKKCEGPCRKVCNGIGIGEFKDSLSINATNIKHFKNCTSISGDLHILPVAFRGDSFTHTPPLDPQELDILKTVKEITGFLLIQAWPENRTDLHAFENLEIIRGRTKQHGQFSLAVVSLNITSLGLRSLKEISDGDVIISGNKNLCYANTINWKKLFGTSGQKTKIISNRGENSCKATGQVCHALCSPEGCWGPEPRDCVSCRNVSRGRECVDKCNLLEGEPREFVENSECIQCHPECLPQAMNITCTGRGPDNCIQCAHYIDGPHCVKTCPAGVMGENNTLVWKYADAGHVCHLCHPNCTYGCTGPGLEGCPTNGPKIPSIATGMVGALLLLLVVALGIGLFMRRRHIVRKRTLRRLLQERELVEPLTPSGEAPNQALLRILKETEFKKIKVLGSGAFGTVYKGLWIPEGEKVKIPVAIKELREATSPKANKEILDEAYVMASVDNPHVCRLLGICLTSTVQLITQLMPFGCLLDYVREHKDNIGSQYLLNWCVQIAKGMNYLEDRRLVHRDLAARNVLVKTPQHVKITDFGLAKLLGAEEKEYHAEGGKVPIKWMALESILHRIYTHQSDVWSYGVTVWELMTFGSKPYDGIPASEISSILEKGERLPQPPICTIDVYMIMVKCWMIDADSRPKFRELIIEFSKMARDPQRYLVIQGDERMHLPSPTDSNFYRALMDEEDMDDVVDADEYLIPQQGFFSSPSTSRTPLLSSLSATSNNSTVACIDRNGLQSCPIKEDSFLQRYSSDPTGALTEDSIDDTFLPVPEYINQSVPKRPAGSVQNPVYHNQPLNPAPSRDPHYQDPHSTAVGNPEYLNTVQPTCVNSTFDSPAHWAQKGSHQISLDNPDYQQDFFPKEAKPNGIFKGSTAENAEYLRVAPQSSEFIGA
Chain of Focal adhesion kinase 1 (Q05397 whole entry): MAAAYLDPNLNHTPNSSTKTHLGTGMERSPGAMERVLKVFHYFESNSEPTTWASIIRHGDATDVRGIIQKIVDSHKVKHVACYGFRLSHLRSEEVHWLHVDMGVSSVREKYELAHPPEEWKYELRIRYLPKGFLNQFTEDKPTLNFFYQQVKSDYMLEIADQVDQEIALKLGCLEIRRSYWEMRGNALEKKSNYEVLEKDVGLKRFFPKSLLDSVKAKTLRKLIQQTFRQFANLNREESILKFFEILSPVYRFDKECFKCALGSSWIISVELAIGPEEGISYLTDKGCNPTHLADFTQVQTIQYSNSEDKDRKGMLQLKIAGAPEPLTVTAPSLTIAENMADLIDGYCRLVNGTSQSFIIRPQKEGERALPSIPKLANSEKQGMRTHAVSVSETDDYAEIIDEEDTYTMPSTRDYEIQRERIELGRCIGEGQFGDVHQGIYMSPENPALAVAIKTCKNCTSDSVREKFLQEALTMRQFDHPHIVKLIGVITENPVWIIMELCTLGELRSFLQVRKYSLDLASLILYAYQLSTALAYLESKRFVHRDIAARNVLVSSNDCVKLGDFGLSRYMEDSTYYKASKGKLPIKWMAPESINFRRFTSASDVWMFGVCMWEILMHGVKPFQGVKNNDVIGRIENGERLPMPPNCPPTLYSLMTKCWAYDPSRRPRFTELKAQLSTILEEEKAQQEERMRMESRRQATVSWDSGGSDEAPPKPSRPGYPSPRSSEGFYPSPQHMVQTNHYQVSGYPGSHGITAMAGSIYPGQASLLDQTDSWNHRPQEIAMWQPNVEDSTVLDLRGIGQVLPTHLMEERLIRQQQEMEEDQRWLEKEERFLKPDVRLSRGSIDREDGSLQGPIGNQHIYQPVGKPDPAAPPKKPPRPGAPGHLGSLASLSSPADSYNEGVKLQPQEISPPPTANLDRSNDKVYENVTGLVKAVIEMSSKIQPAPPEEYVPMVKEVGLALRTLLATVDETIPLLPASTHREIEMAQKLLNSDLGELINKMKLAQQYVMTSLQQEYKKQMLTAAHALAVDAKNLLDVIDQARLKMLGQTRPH
Chain of Mitogen-activated protein kinase 1 (P28482 whole entry): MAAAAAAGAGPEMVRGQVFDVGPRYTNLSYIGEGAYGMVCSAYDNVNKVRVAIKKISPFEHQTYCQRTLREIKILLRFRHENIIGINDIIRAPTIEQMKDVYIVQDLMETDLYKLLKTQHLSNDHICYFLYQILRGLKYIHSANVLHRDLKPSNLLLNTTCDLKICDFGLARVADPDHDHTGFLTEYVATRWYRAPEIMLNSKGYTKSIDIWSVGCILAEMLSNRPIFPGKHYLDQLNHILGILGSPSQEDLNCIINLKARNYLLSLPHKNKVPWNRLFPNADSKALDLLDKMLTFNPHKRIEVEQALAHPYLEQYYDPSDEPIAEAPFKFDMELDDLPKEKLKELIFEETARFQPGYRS

As usually defined, the IC50 is the midpoint of a concentration-inhibition curve. A word on the half-life: it is the time in which the quantity being followed falls by half. As usually defined, the Cmax is the highest concentration seen after dosing. One may read the Tmax as the time at which the peak concentration occurs. For orientation: Vd/F means the volume of distribution divided by bioavailability. Regarding `COc1cc2nccc(Oc3ccc(NC(=O)Nc4cc(C)on4)c(Cl)c3)c2cc1OC` [TIVOZANIB], the IC50 result in data set [1] is “Not Determined(Insoluble)”; in [3] it was “Not Determined(Insoluble)”; on Focal adhesion kinase 1, greater than 1000 nM. Further, the result with Calu-6 [2] was Active. Further, the inhibition in vivo at 1 mg/kg with SK-HEP1 was 89.9%; with SK-OV-3, 99.2%. Besides, the Activity with A549 [4] came out at 78.2%; with Calu-6 [7], 65.8 um; in the data set with A549 [12] it was 15.7%; with Calu-6 [13] it was 71.2%; in the data set with MDA-MB-231, 0.89; in the data set with Calu-6 [17], 30.3%. This molecule gave a half-life in data set [5] of 488 min. For the same molecule, in data set [6], the concentration peaked (Cmax) at 21.6 ng/mL. Further, the inhibition in vivo at 0.2 mg/kg amounted to 90.6% with DU-145 and 46% in [15]. Also, the time of peak concentration (Tmax) in data set [8] came out at 4.25 h; in [16], 3.5 h. Further, the tumor regression % at 0.2 mg/kg in the data set on A549 [9] was found to be 2%. The inhibition result in data set [10] was “inactive”. In addition, the Cminss in [11] was 22.2 ng/mL. Moreover, the Vd/F in data set [14] came out at 1.29 L/kg.
